Publication PMC11235002 (BMJ Oncology, 2024)

Tested on: patients with advanced or metastatic solid tumours
Experiment: Safety: treatment-emergent adverse events
Format: in vivo, human
In short: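 Safety covered monotherapy Parts 1a/2, with oral tablet or capsule dosing twice daily on days 1–28 of 28-day cycles. TEAEs were graded by CTCAE v4.03, which counts malignant progression as an AE. Laboratory values, vital signs and physical examinations were also monitored. The safety population was all patients receiving ≥1 dose. DLTs were defined as grade 3–4 toxicities, urea cycle inhibition, or AUC0–12h >100 µg.h/mL.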

Structure (SMILES): C[C@H](N)C(=O)N1C[C@H](CCCB(O)O)[C@](N)(C(=O)O)C1 [INCB001158]
- Fatigue, any-grade TEAE (monotherapy 100 mg bid (n=85)): 23 (27.1) n (%)
- Fatigue, grade ≥3 TEAE (monotherapy 100 mg bid (n=85)): 6 (7.1) n (%)
- Hypoalbuminaemia, any-grade TEAE (monotherapy 100 mg bid (n=85)): 6 (7.1) n (%)
- Hyponatraemia, any-grade TEAE (monotherapy 100 mg bid (n=85)): 5 (5.9) n (%)
- Hyponatraemia, grade ≥3 TEAE (monotherapy 100 mg bid (n=85)): 2 (2.4) n (%)
- Malignant neoplasm progression, grade ≥3 TEAE (monotherapy 100 mg bid (n=85)): 5 (5.9) n (%)
- Nausea, any-grade TEAE (monotherapy 100 mg bid (n=85)): 18 (21.2) n (%)
- Oedema peripheral, any-grade TEAE (monotherapy 100 mg bid (n=85)): 13 (15.3) n (%)
- Vomiting, any-grade TEAE (monotherapy 100 mg bid (n=85)): 9 (10.6) n (%)
- Colitis, irTEAE (monotherapy 100 mg bid (n=85), related to INCB001158 treatment): 1 (1.2)¶ n (%)
- ALT increased, any-grade TEAE (monotherapy 150 mg bid (n=7)): 1 (14.3) n (%)
- AST increased, any-grade TEAE (monotherapy 150 mg bid (n=7)): 1 (14.3) n (%)
- Abdominal pain, any-grade TEAE (monotherapy 150 mg bid (n=7)): 1 (14.3) n (%)
- Abdominal pain, grade ≥3 TEAE (monotherapy 150 mg bid (n=7)): 0 n (%)
- Anaemia, any-grade TEAE (monotherapy 150 mg bid (n=7)): 0 n (%)
- Anaemia, grade ≥3 TEAE (monotherapy 150 mg bid (n=7)): 0 n (%)
- Any TEAE (monotherapy 150 mg bid (n=7)): 7 (100.0) n (%)
- Any grade ≥3 TEAE (monotherapy 150 mg bid (n=7)): 1 (14.3) n (%)
- Any irTEAE (monotherapy 150 mg bid (n=7)): 0 n (%)
- Colitis, irTEAE (monotherapy 150 mg bid (n=7)): 0 n (%)
- Constipation, any-grade TEAE (monotherapy 150 mg bid (n=7)): 2 (28.6) n (%)
- Decreased appetite, any-grade TEAE (monotherapy 150 mg bid (n=7)): 2 (28.6) n (%)
- Diarrhoea, any-grade TEAE (monotherapy 150 mg bid (n=7)): 1 (14.3) n (%)
- Fatigue, any-grade TEAE (monotherapy 150 mg bid (n=7)): 3 (42.9) n (%)
- Fatigue, grade ≥3 TEAE (monotherapy 150 mg bid (n=7)): 0 n (%)
- Hypoalbuminaemia, any-grade TEAE (monotherapy 150 mg bid (n=7)): 1 (14.3) n (%)
- Hyponatraemia, any-grade TEAE (monotherapy 150 mg bid (n=7)): 1 (14.3) n (%)
- Hyponatraemia, grade ≥3 TEAE (monotherapy 150 mg bid (n=7)): 1 (14.3) n (%)
- Malignant neoplasm progression, grade ≥3 TEAE (monotherapy 150 mg bid (n=7)): 0 n (%)
- Nausea, any-grade TEAE (monotherapy 150 mg bid (n=7)): 1 (14.3) n (%)
- Oedema peripheral, any-grade TEAE (monotherapy 150 mg bid (n=7)): 1 (14.3) n (%)
- Vomiting, any-grade TEAE (monotherapy 150 mg bid (n=7)): 0 n (%)
- DLT (monotherapy 150 mg two times per day, one DLT): treatment-related grade 2 malaise
- TEAEs leading to INCB001158 discontinuation (monotherapy (8 patients)): 7.5%
- fatal TEAEs (monotherapy (10 patients), none considered related to INCB001158): 9.3%
- TEAEs leading to INCB001158 dose interruption (monotherapy (33 patients)): 30.8%
- Serious TEAEs (monotherapy (36 patients)): 33.6%
- patients with grade ≥3 TEAEs (monotherapy (N=107)): 45.8%
- INCB001158-related fatigue (monotherapy (n=10/107)): 9.3%
- INCB001158-related nausea (monotherapy (n=10/107)): 9.3%
- TEAEs grade 1/2 in severity (monotherapy Parts 1a/2): 54.2%
- ALT increased, any-grade TEAE (monotherapy Total (N=107)): 5 (4.7) n (%)
- AST increased, any-grade TEAE (monotherapy Total (N=107)): 10 (9.3) n (%)
- Abdominal pain, any-grade TEAE (monotherapy Total (N=107)): 18 (16.8) n (%)
- Abdominal pain, grade ≥3 TEAE (monotherapy Total (N=107)): 6 (5.6) n (%)
- Anaemia, any-grade TEAE (monotherapy Total (N=107)): 17 (15.9) n (%)
- Anaemia, grade ≥3 TEAE (monotherapy Total (N=107)): 6 (5.6) n (%)
- Any TEAE (monotherapy Total (N=107)): 102 (95.3) n (%)
- Any grade ≥3 TEAE (monotherapy Total (N=107)): 49 (45.8) n (%)
- Any irTEAE (monotherapy Total (N=107)): 1 (0.9) n (%)
- Colitis, irTEAE (monotherapy Total (N=107)): 1 (0.9) n (%)
- Constipation, any-grade TEAE (monotherapy Total (N=107)): 23 (21.5) n (%)
- Decreased appetite, any-grade TEAE (monotherapy Total (N=107)): 21 (19.6) n (%)
- Diarrhoea, any-grade TEAE (monotherapy Total (N=107)): 6 (5.6) n (%)
- Fatigue, any-grade TEAE (monotherapy Total (N=107)): 30 (28.0) n (%)
- Fatigue, grade ≥3 TEAE (monotherapy Total (N=107)): 6 (5.6) n (%)
- Hypoalbuminaemia, any-grade TEAE (monotherapy Total (N=107)): 7 (6.5) n (%)
- Hyponatraemia, any-grade TEAE (monotherapy Total (N=107)): 7 (6.5) n (%)
- Hyponatraemia, grade ≥3 TEAE (monotherapy Total (N=107)): 3 (2.8) n (%)
- Malignant neoplasm progression, grade ≥3 TEAE (monotherapy Total (N=107)): 5 (4.7) n (%)
- Nausea, any-grade TEAE (monotherapy Total (N=107)): 24 (22.4) n (%)
- Oedema peripheral, any-grade TEAE (monotherapy Total (N=107)): 16 (15.0) n (%)
- Vomiting, any-grade TEAE (monotherapy Total (N=107)): 14 (13.1) n (%)
- tolerability (monotherapy and combination with pembrolizumab): generally well tolerated
- patients with INCB001158-related TEAEs (monotherapy, safety-evaluable population): 43 n
- immune-related TEAE of colitis (monotherapy, one patient, led to discontinuation): 0.9%
- serious INCB001158-related TEAE (monotherapy, one patient, recovered/resolved): grade 3 adrenal haemorrhage
- maximum tolerated dose (up to 150 mg two times per day): No maximum tolerated dose was reached
